Published values of several laboratories.
Protocols differ between the studies behind these lines.
Target: Casein kinase I isoform gamma-2 (CSNK1G2, Homo sapiens, UniProt P78368)

NS(=O)(=O)c1cc(NC(=O)C2(c3ccccc3Cl)CC2)ccc1Oc1cccc(Cl)c1 — remaining binding (cell-free assay; competition with immobilised ligand; 1 µM): 82%
Cc1sc(C(=O)NC2COC2)cc1-n1cc(NC(=O)Nc2c(F)cccc2Cl)cn1 — remaining activity (enzyme activity; inhibitor; 10 µM): 104%
Cc1ccc(NC(=O)c2ccc(C)c(C(F)(F)F)c2)cc1C#Cc1nn(C2CCC(O)CC2)c2ncnc(N)c12 (stereo not shown) — remaining signal (cell-free assay; 10 µM): 114%
O=C(Nc1cnn(-c2csc(C(=O)NC3COC3)c2)c1)Nc1ccccc1Cl — remaining activity (enzyme activity; inhibitor; 5 µM): 98.5%
CNC(=O)c1cc(Oc2ccc(NC(=O)Nc3ccc(Cl)c(C(F)(F)F)c3)cc2)ccn1 — inhibition (enzyme activity; inhibitor; 10 µM): -4%
C[C@@H](c1cccc(C#N)c1)n1cc(Cl)cc(C(N)=O)c1=N — remaining binding (cell-free assay; competition with immobilised ligand; 1 µM): 100%
C[C@@H]1CCN(C(=O)CC#N)C[C@@H]1N(C)c1ncnc2[nH]ccc12 — remaining signal (cell-free assay; inhibitor; 0.5 µM): 95.4%
Cc1cnc(NC2CCOCC2)nc1-n1cnc(C(=O)NC(CN)c2cc(F)cc(Cl)c2)c1 (stereo not shown) — remaining activity (enzyme activity; inhibitor; radiometric; 1 µM): 53%
CC(C)(C)c1nc(-c2cccc(NS(=O)(=O)c3c(F)cccc3F)c2F)c(-c2ccnc(N)n2)s1 — remaining activity (enzyme activity; inhibitor; radiometric; 1 µM): 101%
CN1CCN(c2cnc3c(C4CCN(C(=O)c5ccc(OC(F)(F)F)cc5N)CC4)ncnc3c2)CC1 — remaining binding (cell-free assay; competition with immobilised ligand; 1 µM): 100%
CC(C)(O)[C@H]1CC[C@H](Nc2ccc3ncc(-c4cccc(C(F)(F)F)c4)n3n2)CC1 — remaining activity (enzyme activity; inhibitor; 1 µM): 96.1%
COc1cc(Nc2cnc(C#N)c(O[C@H](C)CN(C)C)n2)ncc1-c1cnn(C)c1 — remaining activity (enzyme activity; inhibitor; radiometric; 1 µM): 101%
C[C@@H]1CN(c2cc(-c3n[nH]c4ccc(OC5(C)CC5)cc34)ncn2)C[C@H](C)O1 — remaining binding (cell-free assay; competition with immobilised ligand; 0.1 µM): 100%
C#Cc1cccc(Nc2ncnc3cc(OCCOC)c(OCCOC)cc23)c1 — remaining signal (cell-free assay; 0.5 µM): 98.3%
Cc1ccc(C(=O)Nc2ccc(CN3CCN(C)CC3)c(C(F)(F)F)c2)cc1C#Cc1cnc2cccnn12 — remaining activity (enzyme activity; inhibitor; 23.5 nM): 96%
COc1cc(/C=C/C(=O)CC(=O)/C=C/c2ccc(O)c(OC)c2)ccc1O — activity vs control (enzyme activity; inhibitor; 1 µM): 77%
O=C(CSc1nc2nccnc2c(=O)n1CCc1ccccc1)Nc1nccs1 — inhibition (enzyme activity; inhibitor; 10 µM): 14%
COc1cc2ncnc(Nc3ccc(Oc4ccccc4)c(C)c3C)c2cc1OC — inhibition (enzyme activity; inhibitor; 1 µM): 1%
COc1ccc2cc(OCC3(C(=O)O)CN(C(=O)c4ccc(F)cc4)C3)ccc2c1 — remaining binding (cell-free assay; competition with immobilised ligand; 1 µM): 100%
N#CCCc1ccc2c(c1)-c1[nH]c3ccc([N+](=O)[O-])cc3c1CC(=O)N2 — remaining signal (cell-free assay; 0.5 µM): 84.8%
C[C@H](NC(=O)c1cnc2n1[C@](C)(Cc1ccc(C#N)cc1)C(=O)N2c1cc(Cl)c(F)c(Cl)c1)C(=O)NC1(c2ccccn2)CC1 — remaining binding (cell-free assay; competition with immobilised ligand; 1 µM): 90%
O=C1Nc2ccc(Cl)cc2C1=Cc1cc(Cl)c(O)c(Cl)c1 — remaining signal (cell-free assay; 0.5 µM): 83.5%
